Experimental data from ChEMBL document CHEMBL4152257, “Discovery of novel β-carboline/acylhydrazone hybrids as potent antitumor agents and overcome drug resistance” (Eur J Med Chem, 2018).

Tests used:
MCF7 [1] = assay: Antiproliferative activity against human MCF7 cells at 1 uM after 48 to 72 hrs by MTT assay relative to control; format: functional
Outline: (§1)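 Single-concentration screen in the MTT proliferation assay: log-phase cells seeded and allowed to adhere, exposed to compound at 1 µM for 48 h or 72 h, MTT added for 2-3 h, formazan dissolved in DMSO; percent inhibition versus control.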

MDA-MB-231 = assay: Antiproliferative activity against human MDA-MB-231 cells at 1 uM after 48 to 72 hrs by MTT assay relative to control; format: functional; outline: as §1
Raji [2] = assay: Antiproliferative activity against human Raji cells at 1 uM after 48 to 72 hrs by MTT assay relative to control; format: functional; outline: as §1
NCI-H460 [3] = assay: Antiproliferative activity against human H460 cells at 1 uM after 48 to 72 hrs by MTT assay relative to control; format: functional; outline: as §1
NCI-H460 [4] = assay: Antiproliferative activity against human H460 cells after 48 to 72 hrs by MTT assay; format: functional, cell-based
Outline: (§2)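 Cells in log phase seeded and allowed to adhere, then exposed to graded compound concentrations for 48 h or 72 h; MTT added for a further 2-3 h, formazan dissolved in DMSO. IC50 taken from dose-response curves; mean ± SD of at least three independent experiments.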

MCF7 [5] = assay: Antiproliferative activity against human MCF7 cells after 48 to 72 hrs by MTT assay; format: functional, cell-based; outline: as §2
Raji [6] = assay: Antiproliferative activity against human Raji cells after 48 to 72 hrs by MTT assay; format: functional, cell-based; outline: as §2
A549 = assay: Antiproliferative activity against human A549 cells after 48 to 72 hrs by MTT assay; format: functional, cell-based; outline: as §2
[7] = Resistance index, ratio of IC50 for human A549/TR cells to IC50 for human A549 cells; format: functional
A549/TR = assay: Antiproliferative activity against human A549/TR cells after 48 to 72 hrs by MTT assay; format: functional, cell-based; outline: as §2
A2780S = assay: Antiproliferative activity against human A2780S cells after 48 to 72 hrs by MTT assay; format: functional, cell-based; outline: as §2
A2780/Taxol = assay: Antiproliferative activity against human A2780T cells after 48 to 72 hrs by MTT assay; format: functional, cell-based; outline: as §2
[8] = Resistance index, ratio of IC50 for human A2780T cells to IC50 for human A2780S cells; format: functional
NCI-H460 [9] = assay: Antitumor activity against human H460 cells xenografted in athymic nude Balb/C mouse assessed as tumor growth inhibition at 30 mg/kg, ip administered once per week measured every two days relative to control; format: functional; details: 48 h, read-out: TGI
Outline: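 Nude mice (5-6 weeks old, female) implanted sc in right flank with 5 × 10^6 H460 cells in HBSS; at 100 mm3 tumours, randomised 6 per group to vehicle, oral 100 mg/kg three times weekly, or ip 30 mg/kg once weekly. Tumour volume by caliper every 2 days as (π/6) × length × width²; body weight recorded; inhibition from tumour weights versus control.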

Mus musculus = assay: Toxicity in athymic nude Balb/C mouse xenografted with human H460 cells assessed as body weight loss at 30 mg/kg, ip administered once per week measured every 2 days; format: organism-based; details: in vivo, 48 h
Outline: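 Nude mice, 5-to-6-week-old females, given 5 × 10^6 H460 cells sc in right flank in HBSS; at 100 mm3 tumour volume randomized, 6 per group. Vehicle; oral 100 mg/kg three times weekly; or ip 30 mg/kg once weekly. Toxicity signs and mortality observed daily; body weight measured every 2 days.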

| IC50 (NCI-H460 [4]) [nM] | IC50 (MCF7 [5]) [nM] | IC50 (Raji [6]) [nM] | IC50 (A549) [nM] | IC50 (A549/TR) [nM] | IC50 (A2780S) [nM] | IC50 (A2780/Taxol) [nM] | Compound | inhibition at 1 µM (MCF7 [1]) [%] | inhibition at 1 µM (MDA-MB-231) [%] | inhibition at 1 µM (Raji [2]) [%] | inhibition at 1 µM (NCI-H460 [3]) [%] | Ratio IC50 [7] | Ratio IC50 [8] | inhibition in vivo at 30 mg/kg (NCI-H460 [9]) [%] | Activity (Mus musculus) [%] |
| --- | --- | --- | --- | --- | --- | --- | --- | --- | --- | --- | --- | --- | --- | --- | --- |
| 2180 | 5240 | 4060 |  |  |  |  | Cc1ccc(COc2cccc(/C=N/NC(=O)c3cc4c(cn3)[nH]c3ccccc34)c2)cc1 | 53.5 | 28.7 | 45 | 29.2 |  |  |  |  |
|  |  |  |  |  |  |  | O=C(N/N=C/c1c[nH]c2ccccc12)c1cc2c(cn1)[nH]c1ccccc12 | 6.31 | 7.1 | 8.66 | 16.2 |  |  |  |  |
| 7490 | 6600 | 2040 |  |  |  |  | O=C(N/N=C/c1cccc(OCc2ccc(C(F)(F)F)cc2)c1)c1cc2c(cn1)[nH]c1ccccc12 | 38.4 | 24.4 | 51.2 | 23.4 |  |  |  |  |
|  |  |  |  |  |  |  | O=Cc1cccc(OCc2nnc(-c3cc4c(cn3)[nH]c3ccccc34)o2)c1 | 26.8 | 9.83 | 17.7 | 13.9 |  |  |  |  |
|  |  |  | 19.5 | 248 | 15.7 | 16900 | CC[C@]1(O)C[C@@H]2CN(CCc3c([nH]c4ccccc34)[C@@](C(=O)OC)(c3cc4c(cc3OC)N(C)[C@H]3[C@@](O)(C(=O)OC)[C@H](OC(C)=O)[C@]5(CC)C=CCN6CC[C@]43[C@@H]65)C2)C1 [VINBLASTINE] |  |  |  |  | 12.72 | 1073.76 |  |  |
|  |  |  |  |  |  |  | O=C(N/N=C/c1cccc(Oc2ccccc2)c1)c1cc2c(cn1)[nH]c1ccccc12 | -18.6 | 6.76 | 2.06 | 22.1 |  |  |  |  |
| 1040 | 8300 | 3020 |  |  |  |  | O=C(N/N=C/c1cccc(OCc2ccc([N+](=O)[O-])cc2)c1)c1cc2c(cn1)[nH]c1ccccc12 | 32.8 | 20.2 | 56.7 | 38.4 |  |  |  |  |
|  |  |  |  |  |  |  | c1ccc(OCc2nnc(-c3cc4c(cn3)[nH]c3ccccc34)o2)cc1 | -5.47 | 7.42 | 1.69 | 4.84 |  |  |  |  |
| 5020 | 8620 | 5020 |  |  |  |  | O=C(N/N=C/c1cccc(OCc2ccc(Cl)cc2)c1)c1cc2c(cn1)[nH]c1ccccc12 | 24.3 | 30.7 | 56.7 | 40.4 |  |  |  |  |
|  |  |  |  |  |  |  | Cc1ccccc1COc1cccc(/C=N/NC(=O)c2cc3c(cn2)[nH]c2ccccc23)c1 | 18.2 | 24.8 | 36 | 29.4 |  |  |  |  |
| 1170 | 1640 | 3880 |  |  |  |  | COC(=O)c1ccc(COc2cccc(/C=N/NC(=O)c3cc4c(cn3)[nH]c3ccccc34)c2)cc1 | 56.4 | 31.8 | 63.8 | 25.9 |  |  |  |  |
|  |  |  |  |  |  |  | N#Cc1ccccc1COc1cccc(/C=N/NC(=O)c2cc3c(cn2)[nH]c2ccccc23)c1 | 15.1 | 20.7 | 37.4 | 15.5 |  |  |  |  |
| 1360 | 6500 | 2940 |  |  |  |  | O=C(N/N=C/c1cccc(OCc2ccccc2F)c1)c1cc2c(cn1)[nH]c1ccccc12 | 46.2 | 24.7 | 54.3 | 43.2 |  |  |  |  |
| 1270 | 2320 | 3020 |  |  |  |  | O=C(N/N=C/c1cccc(OCc2ccccc2Cl)c1)c1cc2c(cn1)[nH]c1ccccc12 | 36.2 | 28.6 | 56.3 | 45.4 |  |  |  |  |
|  |  |  |  |  |  |  | O=C(N/N=C/c1cccc(O)c1)c1cc2c(cn1)[nH]c1ccccc12 | -13.8 | 8.13 | 9.69 | 5.08 |  |  |  |  |
|  |  |  | 23.2 | 759 | 18.9 | 73000 | CC(=O)O[C@H]1C(=O)[C@@]2(C)[C@H]([C@H](OC(=O)c3ccccc3)[C@]3(O)C[C@H](OC(=O)[C@H](O)[C@@H](NC(=O)c4ccccc4)c4ccccc4)C(C)=C1C3(C)C)[C@]1(OC(C)=O)CO[C@@H]1C[C@@H]2O [PACLITAXEL] |  |  |  |  | 32.76 | 3852.53 | 65.2 | < 5 |
|  |  |  |  |  |  |  | O=C(N/N=C/c1cccc(OCc2ccc(F)cc2)c1)c1cc2c(cn1)[nH]c1ccccc12 | 23.6 | 27.2 | 48 | 29.7 |  |  |  |  |
| 2420 | 7220 | 6740 |  |  |  |  | O=C(N/N=C/c1cccc(OCc2ccc(Br)cc2)c1)c1cc2c(cn1)[nH]c1ccccc12 | 50.4 | 31.8 | 58.7 | 52.8 |  |  |  |  |
|  |  |  |  |  |  |  | COc1ccc(/C=N/NC(=O)c2cc3c(cn2)[nH]c2ccccc23)cc1OCc1ccccc1 | -6.31 | 22.2 | 25.8 | 20.7 |  |  |  |  |
|  |  |  |  |  |  |  | Cc1cccc(COc2cccc(/C=N/NC(=O)c3cc4c(cn3)[nH]c3ccccc34)c2)c1 | 26.3 | 22.7 | 33.2 | 27.4 |  |  |  |  |
| 2840 | 9370 | 2340 |  |  |  |  | COc1ccc(COc2cccc(/C=N/NC(=O)c3cc4c(cn3)[nH]c3ccccc34)c2)cc1 | 37 | 23.6 | 52 | 38.6 |  |  |  |  |
|  |  |  |  |  |  |  | O=C(N/N=C/c1cccc(OCc2cccc(F)c2)c1)c1cc2c(cn1)[nH]c1ccccc12 | 17.1 | 16.5 | 40.4 | 21.7 |  |  |  |  |
|  |  |  |  |  |  |  | CN(Cc1ccccc1)Cc1nnc(-c2cc3c(cn2)[nH]c2ccccc23)o1 | -1.84 | -3.26 | 16.3 | 3.74 |  |  |  |  |
| 5710 | 14900 | 2040 |  |  |  |  | O=C(N/N=C/c1ccc2ccccc2c1)c1cc2c(cn1)[nH]c1ccccc12 | 35.7 | 21.8 | 51.8 | 40.7 |  |  |  |  |
|  |  |  |  |  |  |  | N#Cc1cccc(COc2cccc(/C=N/NC(=O)c3cc4c(cn3)[nH]c3ccccc34)c2)c1 | 17.9 | 21.9 | 24.1 | 12.8 |  |  |  |  |
| 3640 | 4560 | 1040 |  |  |  |  | O=C(N/N=C/c1ccc(-c2ccccc2)cc1)c1cc2c(cn1)[nH]c1ccccc12 | 36.6 | 29.3 | 62.5 | 44.3 |  |  |  |  |
|  |  |  |  |  |  |  | O=C(N/N=C/c1cccc(OCc2cccc(Cl)c2)c1)c1cc2c(cn1)[nH]c1ccccc12 | 22.4 | 15.6 | 48.2 | 31.9 |  |  |  |  |
|  |  |  |  |  |  |  | O=Cc1ccc(OCc2nnc(-c3cc4c(cn3)[nH]c3ccccc34)o2)cc1 | -2.52 | 2.98 | 9.17 | 6.63 |  |  |  |  |
| 6520 | 3560 | 2620 |  |  |  |  | O=C(N/N=C/c1cccc(OCc2ccccc2)c1)c1cc2c(cn1)[nH]c1ccccc12 | 23.1 | 25.6 | 50.2 | 29.7 |  |  |  |  |

| Compound | IC50 (NCI-H460 [4]) [nM] | IC50 (MCF7 [5]) [nM] | IC50 (Raji [6]) [nM] | IC50 (A549) [nM] | IC50 (A549/TR) [nM] | IC50 (A2780S) [nM] | IC50 (A2780/Taxol) [nM] | inhibition at 1 µM (MCF7 [1]) [%] | inhibition at 1 µM (MDA-MB-231) [%] | inhibition at 1 µM (Raji [2]) [%] | inhibition at 1 µM (NCI-H460 [3]) [%] | Ratio IC50 [7] | Ratio IC50 [8] | inhibition in vivo at 30 mg/kg (NCI-H460 [9]) [%] | Activity (Mus musculus) [%] |
| --- | --- | --- | --- | --- | --- | --- | --- | --- | --- | --- | --- | --- | --- | --- | --- |
| COc1cc2c(c(OC)c1OC)-c1ccc(OC)c(=O)cc1[C@@H](NC(C)=O)CC2 [COLCHICINE] |  |  |  |  | 167 | 21.9 | 35600 |  |  |  |  | 60.41 | 1630.02 |  |  |
| C/C(=N\NC(=O)c1cccc(S(=O)(=O)N2CCOCC2)c1)c1cc(Cl)ccc1O | 470 | 620 | 980 |  |  |  |  | 59.3 | 41.3 | 51.7 | 43.2 |  |  |  |  |
